Screening results: PubChem, SRMLSC
tolC growth inh – growth inhibitors of E. coli tolC mutant, primary screen, strain BW25113 ΔtolC::kan, 384-well | OD615 | growth inhibition, % at 10 µM (by protocol) | actives 2.2% (n = 65,000);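 active = growth inhibition at or above a cutoff equal to the mean over every tested compound plus 3 SD, cut at about 60% in these data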;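 also: growth measured after 20 h incubation at 37 °C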
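test system = E. coli BW25113 ΔtolC::kan bacteria | medium = LB with kanamycin 50 µg/mL | signal = OD at 615 nm | schedule = 37 °C, 20 h exposure | evaluation = % inhibition of E. coli growth | compound dosing = one dose of 10 µM final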
PostGolgi yeast – phenotypic screen on post-Golgi transport, primary screen; AID 739, 2007; actives 0.9% (n = 98,000); post-Golgi transport phenotypic cell assay; inhibition, % at 10 µM;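 also: yeast cells grown in 1536-well plates; yeast grown about 18 h at 30C before absorbance read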
PostGolgi ctrl – growth inhibition of yeast control strain, primary screen, counter-screen for post-Golgi transport modulator project; efflux-deficient yeast background strain, growth absorbance A615, 16 h; inhibition, % at 10 µM; actives 5% (n = 98,000)
Ecoli WT expand – growth inhibitors of wild-type E. coli, primary screen, strain BW25113, expanded library, OD600 | OD600 absorbance | growth inhibition, % at 100 µM | actives 0.15% (n = 98,000);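 active = growth inhibition above about 50% at one test dose, limit read from the data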;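 also: growth measured after 20 h incubation at 37 °C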
An asterisk follows results filed as active; · = not tested or not shown. Most compounds without a hit are left out; they make up all but 6.3% or so of the library. Rule as the data show it, unless noted: active = inhibition above about 30%; inactive = the rest.

SMILES	tolC growth inh	PostGolgi yeast	PostGolgi ctrl	Ecoli WT expand
Cc1ccc2c(c1)CC1(CN2C)C(=O)NC(=O)N(CCc2ccccc2)C1=O (stereo not given)	·	9	37*	-3
COCCNC(=O)c1c(N)n(Cc2ccco2)c2nc3ccccc3nc12	·	-1	51*	-25
Cc1ccc(CN2C(=O)NC(=O)C3(Cc4c(nc5ccccn5c4=O)N4CCCCCC43)C2=O)cc1 (stereo not given)	74*	-1	13	-8
CCCCCCN=C(C)c1c(O)n(CCCC)c(=O)[nH]c1=O	8	9	38*	-1
Cn1c(=O)cc(OCCCC(=O)N2CCC3(CC2)OCCO3)c2ccccc21	·	6	1	7
Fc1ccc(CCNCc2ccc(Cl)c(Cl)c2)cc1	·	-12	6	67*
CCC(C)OC(=O)c1c(N)n(Cc2cccs2)c2nc3ccccc3nc12 (stereo not given)	·	16	50*	-16
Cc1ccc(-n2nc(C)c(C3C(C#N)=C(N)Oc4c3c(=O)oc3ccccc43)c2Cl)cc1 (stereo not given)	·	8	39*	-8
CCCCn1c(O)c(C(C)=NCCCN(C)C)c(=O)[nH]c1=O	-2	3	18	5
Cc1cccc(C)c1NC(=O)c1cccn(Cc2ccc3c(c2)OC(F)(F)O3)c1=O	·	-11	75*	-5
CCCCn1c(O)c(C(CC)=NCc2ccc(F)cc2)c(=O)[nH]c1=O	·	23	31*	4
CCC(C)NC(=O)c1c(N)n(CCCOC)c2nc3ccccc3nc12 (stereo not given)	29	0	28	-2
Cn1c2ccccc2c2c(C(=O)N3CCC4(CC3)OCCO4)cn(C3CCCC3)c(=O)c21	-12	33*	4	11
CCCC(C)C1C(C#N)=C(N)Oc2c1c(=O)oc1ccccc21 (stereo not given)	14	6	36*	-7
Cc1sc2ncn(CC(=O)NCCCC(=O)N3CCC4(CC3)OCCO4)c(=O)c2c1C	·	-13	36*	0
COc1ccc(-n2c(O)c(C(C)=NCc3ccco3)c(=O)[nH]c2=O)cc1	-10	-4	38*	-1
CCC(=NCCO)c1c(O)n(C2CCCCC2)c(=O)[nH]c1=O	-14	0	5	-2
O=C1CN=C(c2ccccc2)c2ccccc2N1Cc1ccc(C(F)(F)F)cc1	·	3	42*	2
O=C(Nc1cccc(C(F)(F)F)c1)c1cccn(Cc2ccc3c(c2)OC(F)(F)O3)c1=O	·	8	32*	-19
CCC(=NCc1ccc2c(c1)OCO2)c1c(O)n(C2CCCCC2)c(=O)[nH]c1=O	75*	22	67*	-6
O=C(CN1C(=O)CN=C(c2ccccc2Cl)c2cc(Cl)ccc21)NCc1ccco1	2	3	31*	-4
CCOC(=O)C1=C(C)OC(N)=C(C#N)C12C(=O)Nc1ccc(C)cc12 (stereo not given)	-13	-6	2	0
Cc1ccc(NP(=O)(Oc2ccccc2F)Oc2ccccc2F)cc1	·	14	36*	-9
CCC(CO)Nc1ccc([N+](=O)[O-])c2cccnc12 (stereo not given)	·	0	-6	6
O=C(NC1CC1)C1CSC(c2cccnc2)=N1 (stereo not given)	-10	8	8	10
SMILES	tolC growth inh	PostGolgi yeast	PostGolgi ctrl	Ecoli WT expand
CN(C)C1(c2nnnn2-c2ccc(Cl)cc2)CCCCC1	9	-10	11	-12
CCCCn1c(O)c(C=NC2CC3CCC2(C)C3(C)C)c(=O)[nH]c1=O (stereo not given)	31	5	63*	-2
Clc1cccc(C2NCCc3[nH]cnc32)c1 (stereo not given)	·	-28	40*	-3
Cc1ccnc(-n2c(-c3ccccc3)nc3ccccc3c2=O)c1	·	0	34*	-2
O=c1[nH]c(O)c(/C=C2\C=NN=C2c2ccccc2)c(=O)[nH]1	·	13	-7	-4
CN1CCC(N(C)c2nc(-c3ccc([N+](=O)[O-])cc3)nc3ccccc23)CC1	·	-8	-3	6
CCCCn1c(O)c(C(CC)=NCCc2ccccc2)c(=O)[nH]c1=O	99*	24	55*	-8
COc1ccc(CCNC(=O)c2c(N)n(CCN3CCOCC3)c3nc4ccccc4nc23)cc1	50	-3	35*	-9
CC(C)Sc1nnc([C@@H](N)Cc2ccccc2)o1	·	17	-8	16
N=C(N)c1c(O)n(C2CCCCC2)c(=O)n(C2CCCCC2)c1=O	99*	8	53*	-4
CCN(CCNc1ccc([N+](=O)[O-])c2cccnc12)S(=O)(=O)c1ccc(Cl)cc1	·	16	35*	-20
CC(C)C12CN3CCN(CC(C3)/C1=N\O)C2	·	-1	6	1
[N-]=[N+]=CC(=O)OC[C@H](N)C(=O)O	6	·	·	·
CC(C)Oc1ccc(C2C(C#N)=C(N)Oc3c2c(=O)oc2ccccc32)cc1 (stereo not given)	·	-3	-5	9
O=C(N/N=C1/CN2CCC1CC2)c1cc2ccccc2cc1O	·	-5	15	3
COc1ccc(N2C(=O)CC(N3CC=C(c4ccccc4)CC3)C2=O)cc1 (stereo not given)	7	-2	3	7
Cc1ccc(C(=O)C2(C)N(O)C(C)C(c3cccs3)=[N+]2[O-])cc1 (stereo not given)	·	0	-3	-2
C=CCNC(=O)c1c(N)n(Cc2ccco2)c2nc3ccccc3nc12	·	3	13	-15
CCCCn1c(O)c(C(C)=NCc2ccc(F)cc2)c(=O)[nH]c1=O	1	1	11	-2
Nc1c(C(=O)NCCN2CCOCC2)c2nc3ccccc3nc2n1Cc1ccco1	12	-10	12	11
O=[N+]([O-])c1ccccc1CNCCc1ccc(F)cc1	·	-2	-6	10
O=C(Cn1ncc2c3ccccc3n(Cc3ccccc3F)c2c1=O)N1CCC2(CC1)OCCO2	14	55*	10	-6
CC(C)(C)P(=O)(c1ccncc1)N1CCCC1 (stereo not given)	-12	-1	14	2
Cc1ccnc(-n2c(C)nc3ccccc3c2=O)c1	5	2	5	-21
CCC(=O)c1cn(Cc2ccccc2C#N)c2ccccc12	17	7	31*	2
SMILES	tolC growth inh	PostGolgi yeast	PostGolgi ctrl	Ecoli WT expand
c1ccc(C2=NP(N3CCOCC3)(N3CCOCC3)=NC(N3CCOCC3)=N2)cc1	-1	-4	19	-1
C=CCn1c(O)c(C(CC)=NCCc2ccccc2)c(=O)[nH]c1=O	·	4	2	7
Cc1ccc2c(c1)CC1(CN2C)C(=O)NC(=O)N(c2ccccc2C)C1=O (stereo not given)	-19	-4	3	2
CN(C)C1(c2nnnn2CCOC(=O)Nc2ccc(Cl)cc2)CCCCC1	100*	2	12	-5
CCOc1ccc(-n2c(O)c(C=NCCN(CC)CC)c(=O)[nH]c2=O)cc1	-14	-1	36*	0
CCN1CCN(c2ncnc3ccc(Br)cc23)CC1	-8	-4	32*	9
O=C(COc1ccc2ccccc2c1)N1CCN(CC2CC3C=CC2C3)CC1 (stereo not given)	·	2	8	0
